Measurements as given in ChEMBL document CHEMBL5584363, “Euphane and Tirucallane Triterpenes with Trypanocidal Activity from Euphorbia desmondii” (J Nat Prod, 2024).
Active and inactive are the calls of the source. No cut-off for these calls is given here.

What was measured:
[1] = system: Trypanosoma cruzi; test: Antitrypanosomal activity against Trypanosoma cruzi […] Y (ATCC 50832) expressing GFP infected in mouse RAW264.7 cells assessed as inhibition of parasite replication measured after 6 days by FACS analysis; format: functional, organism-based; details: time 6.0 day
How it was run: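 RAW264.7 cells seeded at 40,000 or 10,000 cells/mL and left to adhere 24 h. Infected with swim-out trypomastigotes at multiplicity 10. Next day free parasites washed off and compound added in RPMI with 2% FBS. After 6 days, released GFP parasites fixed in 4% paraformaldehyde 1 h and counted by FACS. Run in triplicate with DMSO and benznidazole controls.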

[2] = Selectivity index, ratio of IC50 for mouse RAW264.7 cells to IC50 for antitrypanosomal activity against Trypanosoma cruzi […] Y (ATCC 50832) expressing GFP infected in mouse RAW264.7 cells assessed as inhibition of parasite replication; format: toxicity, cell-based; details: read-out: Ratio IC50
[3] = system: Trypanosoma cruzi; test: Antitrypanosomal activity against Trypanosoma cruzi trypomastigotes Y (ATCC 50832) expressing GFP infected in CCL39 cells assessed as reduction in parasite replication measured after 1 hr by microscopy; format: functional, organism-based
How it was run: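 CCL39 fibroblasts seeded at 20,000 cells/mL and left to adhere 24 h. Infected with trypomastigotes at multiplicity 10. Next day free parasites washed off and compound added in RPMI with 2% hiFBS. On day 4 after infection, cells fixed in 4% paraformaldehyde for 1 h and imaged by brightfield and GFP fluorescence microscopy.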

[4] = system: Trypanosoma cruzi; test: Antitrypanosomal activity against Trypanosoma cruzi epimastigotes Y (ATCC 50832) expressing GFP at 10 uM incubated for 72 hrs by XTT assay; format: functional, organism-based
How it was run: (§1)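 Y-strain epimastigotes kept in LIT medium with 10% heat-inactivated FBS at 28 °C; log-phase cells used. 1.5 × 10^5 parasites per well. Exposure at 10 μM (screen) or six concentrations from 10–0.3 μM for 72 h at 28 °C, with benznidazole control. XTT/PMS added for 2.5 h at 28 °C, then MeOH fixation and A490. Viability given as % of vehicle, or IC50. Triplicate, at least two independent experiments.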

[5] = Effect on Trypanosoma cruzi epimastigotes Y (ATCC 50832) expressing GFP proliferation assessed as increase in cell proliferation at 0.3 uM incubated for 72 hrs by XTT assay relative to control; format: functional; how it was run: as §1
[6] = Cytotoxicity against mouse RAW264.7 cells assessed as reduction in cell viability; format: toxicity, cell-based
[7] = system: Trypanosoma cruzi; test: Antitrypanosomal activity against Trypanosoma cruzi epimastigotes Y (ATCC 50832) expressing GFP incubated for 72 hrs by XTT assay; format: functional, organism-based; how it was run: as §1
[8] = Selectivity index, ratio of IC50 for mouse RAW264.7 cells to IC50 for antitrypanosomal activity against Trypanosoma cruzi epimastigotes Y (ATCC 50832) expressing GFP; format: toxicity; details: read-out: Ratio IC50

Row | SMILES | inhibition [1] | selectivity ratio [2] | Activity [3] | Activity [4] | Activity [5] | IC50 [6] | IC50 [7] | selectivity ratio [8]
1 | C[C@H](C/C=C/C(C)(C)OO)[C@@H]1CC[C@]2(C)C3=C(CC[C@@]12C)[C@@]1(C)CC[C@H](O)C(C)(C)[C@@H]1CC3=O | Dose-Dependent Effect | > 10 | Active | – | – | – | – | –
2 | C[C@@H](C/C=C/C(C)(C)OO)[C@@H]1CC[C@]2(C)C3=C(C(OO)C[C@@]12C)[C@@]1(C)CC[C@H](O)C(C)(C)[C@@H]1CC3=O (some centres not stated) | – | – | – | Active | 15% | – | – | –
3 | CC(C)=CCC[C@@H](C)[C@@H]1CC[C@]2(C)C3=C(C(=O)C[C@@]12C)[C@@]1(C)CC[C@H](O)C(C)(C)[C@@H]1C[C@H]3O | – | – | – | Active | 15% | – | – | –
4 | CC(=O)CCC[C@H](C)[C@@H]1CC[C@]2(C)C3=C(C(=O)C[C@@]12C)[C@@]1(C)CC[C@H](O)C(C)(C)[C@@H]1CC3=O | – | – | – | Active | 15% | 24.4 µM | 3.7 µM | 6.6
